Active and inactive are the calls of the source. The calls are words filed in the database; no cut-off is given here.
Experiments:
UACC-257 = test: Growth inhibition of human UACC257 cells after 48 hrs by MTT assay; type: functional, cell-based; details: UACC-257, 48 h
A-375 = test: Growth inhibition of human A375 cells after 3 hrs by MTT assay; type: functional, cell-based; details: A-375, 3 h
Method in brief: (§1)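 Adherent cells grown in 10% FBS medium (RPMI 1640 or DMEM) were exposed to drug for 3 h. They were then grown until control wells reached ~80% confluence (3–5 days) and quantified by MTT metabolism or crystal violet staining. IC50 was taken from growth inhibition. Each condition was run in hexuplicate, and experiments were done at least twice.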

HL-60 [1] = test: Induction of apoptosis in HL60 cells assessed as annexin V positive cells; type: functional, Homo sapiens
Method in brief: (§2)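 HL-60 and HL-60/MX2 cells in RPMI 1640/10% FBS were treated with 100 nM drug or vehicle for 24 h. Cells were washed in cold PBS and stained with annexin V-fluorescein plus propidium iodide in binding buffer (140 mM NaCl, 10 mM HEPES pH 7.4, 2.5 mM CaCl2). The percent annexin V-positive cells was read by flow cytometry.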

[2] = Growth inhibition of human IGROVI cells after 48 hrs by MTT assay; type: functional, cell-based
HCT-116 [3] = test: Induction of apoptosis in human HCT116 cells at 200 nM for 3 hrs by annexin V staining assay; type: functional
Method in brief: (§3)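 HCT-116 cells in McCoy's medium/10% FBS were exposed to drug at a series of concentrations, or to vehicle, for 3 h. At 48 h post-treatment they were trypsinized and washed in cold PBS. They were then stained with annexin V-fluorescein and propidium iodide in HEPES pH 7.4/CaCl2 binding buffer, and the percent apoptotic cells was measured by flow cytometry.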

SF-268 = test: Growth inhibition of human SF268 cells after 48 hrs by MTT assay; type: functional, cell-based; details: SF-268, 48 h
RXF 393 = test: Growth inhibition of human RXF393 cells after 48 hrs by MTT assay; type: functional, cell-based; details: RXF 393, 48 h
Homo sapiens [4] = species: Homo sapiens; test: Inhibition of topoisomerase 2 at 50 nM by decatenation assay
Method in brief: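 Human recombinant topoisomerase II (one unit) was incubated with 143 ng catenated kinetoplast DNA, with or without drug, for 30 min at 37 °C. The buffer held 120 mM KCl, 50 mM Tris-HCl, 10 mM MgCl2, 0.5 mM DTT, 0.5 mM ATP and 30 μg/mL BSA. Reactions were stopped with sarkosyl/glycerol dye, and decatenation was resolved by agarose gel electrophoresis.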

DU-145 = test: Growth inhibition of human DU145 cells after 48 hrs by MTT assay; type: functional, cell-based; details: DU-145, 48 h
HL60/MX2 [5] = test: Induction of apoptosis in topoisomerase 2 deficient HL60/MX2 cells assessed as annexin V positive cells; type: functional, Homo sapiens; method in brief: as §2
MIA PaCa-2 = test: Growth inhibition of human MiaPaCa2 cells after 3 hrs by MTT assay; type: functional, cell-based; details: MIA PaCa-2, 3 h; method in brief: as §1
[6] = Growth inhibition of human MCF7/ADR cells after 48 hrs by crystal violet assay; type: functional, cell-based; details: NCI/ADR-RES
MDA-MB-435 = test: Growth inhibition of human MDA-MB-435 cells after 3 hrs by MTT assay; type: functional, cell-based; details: MDA-MB-435, 3 h; method in brief: as §1
SHP77 = test: Growth inhibition of human SHP77 cells after 3 hrs by MTT assay; type: functional, cell-based; details: SHP77, 3 h; method in brief: as §1
HCT-116 [7] = test: Induction of apoptosis in human HCT116 cells at 400 nM for 3 hrs relative to control cells by annexin V staining assay; type: functional, cell-based; method in brief: as §3
BXPC-3 = test: Growth inhibition of human BxPc3 cells after 3 hrs by MTT assay; type: functional, cell-based; details: BXPC-3, 3 h; method in brief: as §1
PC-3 = test: Growth inhibition of human PC3 cells after 3 hrs by MTT assay; type: functional, cell-based; details: PC-3, 3 h; method in brief: as §1
[8] = Growth inhibition of human HL60(TB) cells after 48 hrs by crystal violet assay; type: functional, HL-60(TB); details: HL-60, 48 h
HL60/MX2 [9] = test: Effect on G2/M arrest in topoisomerase 2 deficient human HL60/MX2 cells at 100 nM after 24 hrs; type: functional, cell-based
Method in brief: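 HL-60/MX2 cells in RPMI 1640/10% FBS were treated with 100 nM drug or vehicle for 24 h, then centrifuged and washed in cold PBS. They were fixed in 50% ethanol, treated with RNase A and stained with propidium iodide (50 μg/mL final). Cell cycle distribution was read by flow cytometry.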

HCT-116 [10] = test: Induction of apoptosis in human HCT116 cells at 50 nM for 3 hrs by annexin V staining assay; type: functional; method in brief: as §3
HL-60 [11] = test: Effect on G2/M arrest in human HL60 cells at 100 nM after 24 hrs; type: functional, cell-based
Method in brief: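 HL-60 cells kept in RPMI 1640 with 10% FBS, 2 mM L-glutamine, 10 mM HEPES. Exposed continuously for 24 h at 100 nM or vehicle. Cells centrifuged, washed in cold PBS/2 mM EDTA, fixed in 50% ethanol, RNase A treated, stained with propidium iodide (50 μg/mL final). Cell cycle distribution read by flow cytometry.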

HCT-116 [12] = test: Cell cycle arrest in human HCT116 cells by accumulation at G2/M phase at 400 nM for 3 hrs by flow cytometry; type: functional, cell-based
Method in brief: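 HCT-116 cells in McCoy's medium with 10% FBS, exposed 3 h at 400 nM or vehicle, then grown on and analysed 24 h post-treatment. Cells trypsinized, washed in cold PBS/2 mM EDTA, fixed in 50% ethanol, RNase A treated, stained with propidium iodide (50 μg/mL final). DNA content by FACScan flow cytometry.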

NCI-H460 = test: Growth inhibition of human NCIH460 cells after 48 hrs by MTT assay; type: functional, cell-based; details: NCI-H460, 48 h
HCT-116 [13] = test: Growth inhibition of human HCT116 cells after 48 hrs by MTT assay; type: functional, cell-based; details: HCT-116, 48 h
Homo sapiens [14] = species: Homo sapiens; test: Inhibition of topoisomerase 2 at 500 nM by decatenation assay
Method in brief: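 Kinetoplast DNA decatenation: 143 ng catenated kDNA with one unit human recombinant topoisomerase II, ± drug at 500 nM. Buffer: 120 mM KCl, 50 mM Tris-HCl, 10 mM MgCl2, 0.5 mM DTT, 0.5 mM ATP, 30 μg/mL BSA. Incubated 30 min at 37 °C. Stopped with sarkosyl/glycerol loading dye, then resolved by agarose gel electrophoresis.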

COc1cccc2c1C(=O)c1c(O)c3c(c(O)c1C2=O)C[C@@](O)(C(=O)CO)C[C@@H]3O[C@H]1C[C@@H]2NCO[C@@H]2[C@H](C)O1 [DOXAZOLIDINE]
IC50 (UACC-257): < 1.51 nM
IC50 (A-375): 1 nM
Activity (HL-60 [1]): 77%
IC50 [2]: < 1.38 nM
Activity (HCT-116 [3]): 60%
IC50 (SF-268): 2.63 nM
IC50 (RXF 393): < 0.977 nM
Activity (Homo sapiens [4]): Active
IC50 (DU-145): 3.16 nM
Activity (HL60/MX2 [5]): 75%
IC50 (MIA PaCa-2): 3.16 nM
IC50 [6]: < 18.6 nM
IC50 (MDA-MB-435): 10 nM
IC50 (SHP77): 2 nM
Activity (HCT-116 [7]): Dose-dependent effect
IC50 (BXPC-3): 10 nM
IC50 (PC-3): 10 nM
IC50 [8]: 0.331 nM
Activity (HL60/MX2 [9]): Active
Activity (HCT-116 [10]): 20%

COc1cccc2c1C(=O)c1c(O)c3c(c(O)c1C2=O)C[C@@](O)(C(=O)CO)C[C@@H]3O[C@H]1C[C@H](N)[C@H](O)[C@H](C)O1 [DOXORUBICIN]
Activity (HL-60 [11]): inactive
IC50 (UACC-257): 209 nM
IC50 (A-375): 200 nM
Activity (HL-60 [1]): 29%
IC50 [2]: 110 nM
IC50 (SF-268): 91.2 nM
IC50 (RXF 393): 178 nM
IC50 (DU-145): 110 nM
Activity (HL60/MX2 [5]): 5%
IC50 (MIA PaCa-2): 316 nM
IC50 [6]: 13200 nM
Activity (HCT-116 [12]): Active
IC50 (NCI-H460): 6.03 nM
IC50 (HCT-116 [13]): 70.8 nM
IC50 (MDA-MB-435): 158 nM
Activity (Homo sapiens [14]): Active
IC50 (SHP77): > 1000 nM
IC50 (PC-3): 316 nM
IC50 [8]: 58.9 nM
